From ChEMBL document CHEMBL1142297, “2,6-Diaryl-4-phenacylaminopyrimidines as potent and selective adenosine A(2A) antagonists with reduced hERG liability” (Bioorg Med Chem Lett, 2008)
≈ marks a conversion by molar mass, not a printed value.

Key:
Adenosine receptor A2a [1] = biological target: T1, Adenosine receptor A2a (Homo sapiens, UniProt P29274); assay: Displacement of [3H]ZM241385 from human adenosine A2A receptor expressed in HEK293 cells; format: cell-based
[2] = Metabolic stability in human liver microsomes; format: ADME, Microsome
Homo sapiens = organism: Homo sapiens; assay: Selectivity for human adenosine A2A receptor over human adenosine A1 receptor
Procedure, shortened: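 Ki ratio from radioligand displacement in HEK293 cells expressing human receptors. A2A uses [3H]-ZM241385 and A1 uses [3H]-DPCPX. A standard antagonist is included on each plate. Geometric means of 3–6 independent experiments, SD ≤20%.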

Cytochrome P450 3A4 = Cytochrome P450 3A4 (Homo sapiens, UniProt P08684); assay: Inhibition of CYP3A4; format: ADME
Chain of Cytochrome P450 3A4 (P08684 whole entry, canonical isoform): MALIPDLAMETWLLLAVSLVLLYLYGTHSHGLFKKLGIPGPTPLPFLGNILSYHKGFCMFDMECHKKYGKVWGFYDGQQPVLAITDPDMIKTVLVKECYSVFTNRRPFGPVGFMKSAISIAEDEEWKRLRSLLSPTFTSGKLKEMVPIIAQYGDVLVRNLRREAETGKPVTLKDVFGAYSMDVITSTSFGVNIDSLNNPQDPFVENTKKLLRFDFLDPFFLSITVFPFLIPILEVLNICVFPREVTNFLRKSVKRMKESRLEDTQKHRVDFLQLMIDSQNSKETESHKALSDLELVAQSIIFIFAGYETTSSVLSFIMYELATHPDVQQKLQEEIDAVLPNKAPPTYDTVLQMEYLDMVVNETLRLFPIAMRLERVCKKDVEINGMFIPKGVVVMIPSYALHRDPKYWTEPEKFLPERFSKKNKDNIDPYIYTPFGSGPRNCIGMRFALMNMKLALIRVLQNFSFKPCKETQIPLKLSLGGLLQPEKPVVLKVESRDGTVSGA
Procedure, shortened: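 Recombinant CYP3A4 in microsomes from transfected cells expressing only that isoform, with the fluorescent substrate BFC; ketoconazole as positive control. IC50 determined; compounds with IC50 < 30 µM run in two or three experiments.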

Adenosine receptor A2a [3] = biological target: T1, Adenosine receptor A2a; assay: Antagonist activity at human adenosine A2A receptor expressed in HEK293 cells by cAMP assay; format: functional, cell-based
[4] = Solubility in buffer solution at pH 2; format: physicochemical
Procedure, shortened: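 About 1 mg of solid is weighed into pH 2.00 buffer solution, sonicated 10 min, shaken overnight and centrifuged. The supernatant is quantified by HPLC against a standard curve of known dilutions of authentic sample.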

[5] = biological target: Voltage-gated inwardly rectifying potassium channel KCNH2 (Homo sapiens, UniProt Q12809); assay: Inhibition of human ERG expressed in HEK cells assessed as effect on electric current by patch clamp assay; format: cell-based, HEK293
Chain of Voltage-gated inwardly rectifying potassium channel KCNH2 (Q12809 whole entry): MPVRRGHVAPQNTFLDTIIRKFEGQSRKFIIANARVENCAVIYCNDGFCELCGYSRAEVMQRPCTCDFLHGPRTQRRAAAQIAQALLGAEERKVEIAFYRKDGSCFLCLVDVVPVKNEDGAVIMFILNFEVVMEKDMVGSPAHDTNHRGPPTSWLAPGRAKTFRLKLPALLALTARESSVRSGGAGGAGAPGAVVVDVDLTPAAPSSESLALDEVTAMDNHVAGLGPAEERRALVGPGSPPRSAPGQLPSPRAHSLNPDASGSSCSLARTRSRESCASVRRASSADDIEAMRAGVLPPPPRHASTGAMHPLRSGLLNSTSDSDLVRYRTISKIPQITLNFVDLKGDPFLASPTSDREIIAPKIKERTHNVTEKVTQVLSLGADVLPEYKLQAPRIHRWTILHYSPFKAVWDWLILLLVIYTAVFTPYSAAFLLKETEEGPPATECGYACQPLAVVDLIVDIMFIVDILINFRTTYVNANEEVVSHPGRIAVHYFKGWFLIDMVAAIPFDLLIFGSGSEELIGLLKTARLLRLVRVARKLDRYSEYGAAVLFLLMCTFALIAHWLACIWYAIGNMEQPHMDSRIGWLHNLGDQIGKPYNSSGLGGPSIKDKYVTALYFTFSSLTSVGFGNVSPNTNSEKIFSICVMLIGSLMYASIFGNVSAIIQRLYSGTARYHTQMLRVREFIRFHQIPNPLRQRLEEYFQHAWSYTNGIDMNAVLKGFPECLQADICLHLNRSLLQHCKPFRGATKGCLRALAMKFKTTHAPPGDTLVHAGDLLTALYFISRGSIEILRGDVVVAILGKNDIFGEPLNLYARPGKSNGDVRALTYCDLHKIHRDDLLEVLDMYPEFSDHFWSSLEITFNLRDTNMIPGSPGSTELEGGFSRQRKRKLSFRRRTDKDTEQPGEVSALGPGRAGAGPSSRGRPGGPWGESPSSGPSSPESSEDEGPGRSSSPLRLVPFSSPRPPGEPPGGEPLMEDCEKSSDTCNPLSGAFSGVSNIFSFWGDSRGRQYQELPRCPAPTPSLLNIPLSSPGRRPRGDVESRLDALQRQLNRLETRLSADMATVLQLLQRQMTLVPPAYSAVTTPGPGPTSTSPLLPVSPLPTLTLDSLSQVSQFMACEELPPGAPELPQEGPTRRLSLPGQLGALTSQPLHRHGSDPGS
Procedure, shortened: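 hERG potassium current was recorded by patch clamp in a HEK cell line stably carrying hERG. Each compound was applied at six concentrations (0.1 nM, 1 nM, 10 nM, 100 nM, 1 μM, 10 μM), and its effect on current was read at the end of a 5-min application. Cisapride (30 nM) served as positive control.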

Cytochrome P450 2D6 = Cytochrome P450 2D6 (Homo sapiens, UniProt P10635); assay: Inhibition of CYP2D6; format: ADME
Chain of Cytochrome P450 2D6 (P10635 whole entry): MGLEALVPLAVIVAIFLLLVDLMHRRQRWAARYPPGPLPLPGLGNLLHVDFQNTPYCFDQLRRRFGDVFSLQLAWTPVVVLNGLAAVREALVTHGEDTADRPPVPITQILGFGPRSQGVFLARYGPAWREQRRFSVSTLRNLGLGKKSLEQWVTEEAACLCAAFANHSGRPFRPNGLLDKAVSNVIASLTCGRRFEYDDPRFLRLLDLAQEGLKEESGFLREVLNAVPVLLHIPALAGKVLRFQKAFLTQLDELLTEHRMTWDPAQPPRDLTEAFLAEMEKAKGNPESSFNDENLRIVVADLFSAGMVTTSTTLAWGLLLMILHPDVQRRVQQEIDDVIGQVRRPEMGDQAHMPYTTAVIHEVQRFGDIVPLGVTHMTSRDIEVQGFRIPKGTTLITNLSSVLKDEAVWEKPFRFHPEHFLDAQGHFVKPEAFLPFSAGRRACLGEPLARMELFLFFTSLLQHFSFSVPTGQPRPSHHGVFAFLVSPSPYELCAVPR
Procedure, shortened: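 Recombinant CYP2D6 in microsomes from transfected cells, with the fluorescent substrate AMMC; quinidine as positive control. IC50 determined; compounds with IC50 < 30 μM assayed in two or three experiments.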

T1 sequence (P29274 whole entry): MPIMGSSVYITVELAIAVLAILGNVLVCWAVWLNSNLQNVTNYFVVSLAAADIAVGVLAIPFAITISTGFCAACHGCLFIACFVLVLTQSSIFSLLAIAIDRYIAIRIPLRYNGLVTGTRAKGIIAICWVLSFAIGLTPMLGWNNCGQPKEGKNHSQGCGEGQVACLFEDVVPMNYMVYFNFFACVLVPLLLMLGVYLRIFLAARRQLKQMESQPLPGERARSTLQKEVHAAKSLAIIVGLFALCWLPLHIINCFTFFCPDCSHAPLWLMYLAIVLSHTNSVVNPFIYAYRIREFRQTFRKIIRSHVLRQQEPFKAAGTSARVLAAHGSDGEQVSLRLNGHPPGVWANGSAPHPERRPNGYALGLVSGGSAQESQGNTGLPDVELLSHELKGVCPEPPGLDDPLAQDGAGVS

Structure (SMILES) | Ki (Adenosine receptor A2a [1]) | Selectivity ratio (Homo sapiens) | IC50 (Cytochrome P450 3A4) | further results
CCOc1ccc(CC(=O)Nc2cc(-n3nc(C)cc3C)nc(-c3ccccn3)n2)cc1OC | 1 nM | 257 | 7000 nM | CLint scaled [2]: 47 mL/min/kg
COc1ccc(CC(=O)Nc2cc(-n3cccn3)nc(-c3ccc(C)o3)n2)cc1 | 10 nM | 12 |  | 
COc1ccc(CC(=O)Nc2cc(-c3nccs3)nc(-c3ccc(C)o3)n2)cc1 | 6 nM | 12 |  | 
Cc1cc(C)n(-c2cc(NC(=O)Cc3cc(F)cc(F)c3)nc(-c3ccc(C)o3)n2)n1 | 5 nM | 126 |  | 
COc1ccc(CC(=O)Nc2cc(-c3nccs3)nc(-c3ccccn3)n2)cc1 | 1 nM | 18 |  | 
COc1ccc(CC(=O)Nc2cc(-n3nc(C)cc3C)nc(-c3ccc(C)o3)n2)cc1 | 4 nM | 61 |  | 
COc1ccc(CC(=O)Nc2cc(-n3nc(C)cc3C)nc(-c3ccc(C)o3)n2)cc1C | 3 nM | 411 |  | 
COc1cc(CC(=O)Nc2cc(-n3nc(C)cc3C)nc(-c3ccccn3)n2)cc(OC)c1 | 1 nM | 477 | 1300 nM | 
Cc1cc(C)n(-c2cc(NC(=O)Cc3ccc(S(C)(=O)=O)cc3)nc(-c3ccccn3)n2)n1 | 1 nM | 148 | > 10000 nM | CLint scaled [2]: 7 mL/min/kg; IC50 (Adenosine receptor A2a [3]): 100 nM; solubility [4]: 500 µg/mL (≈ 1080 µM)
COc1cc(CC(=O)Nc2cc(-n3nc(C)cc3C)nc(-c3ccc(C)o3)n2)cc(OC)c1 | 2 nM | 487 | > 5000 nM | CLint scaled [2]: 78 mL/min/kg; IC50 [5]: > 3000 nM; IC50 (Cytochrome P450 2D6): > 5000 nM; solubility [4]: < 100 µg/mL
Cc1cc(C)n(-c2cc(NC(=O)Cc3ccc(N(C)C)cc3)nc(-c3ccc(C)o3)n2)n1 | 2 nM | 162 |  | 
COc1ccc(CC(=O)Nc2cc(-n3nc(C)cc3C)nc(-c3ccc(C)o3)n2)cc1OC | 2 nM | 180 |  | 
Cc1cc(C)n(-c2cc(NC(=O)Cc3ccc(F)c(F)c3)nc(-c3ccc(C)o3)n2)n1 | 5 nM | 152 |  | 
Cc1cc(C)n(-c2cc(NC(=O)Cc3ccc(CN4CCOCC4)cc3)nc(-c3ccc(C)o3)n2)n1 | 0.8 nM | 179 |  | 
COc1ccc(CC(=O)Nc2cc(-n3nc(C)cc3C)nc(-c3ccc(C)o3)n2)cc1F | 3 nM | 129 |  | 
COc1ccc(CC(=O)Nc2cc(-n3nc(C)cc3C)nc(-c3ccccn3)n2)cc1 | 1 nM | 66 | 1800 nM | 
Cc1cc(C)n(-c2cc(NC(=O)Cc3ccc(NS(C)(=O)=O)cc3)nc(-c3ccc(C)o3)n2)n1 | 5 nM | 90 |  | 
Cc1cc(C)n(-c2cc(NC(=O)Cc3ccc(CN(C)C)cc3)nc(-c3ccc(C)o3)n2)n1 | 0.2 nM | 80 |  | 
Cc1cc(C)cc(CC(=O)Nc2cc(-n3nc(C)cc3C)nc(-c3ccccn3)n2)c1 | 3 nM | 186 | > 10000 nM | CLint scaled [2]: 113 mL/min/kg
